For the assay, the system named is NCI-H460. As to the kind of experiment: Induction of GRP78 mRNA expression in human NCI-H460 cells after 1 hrs by real time quantitative PCR analysis. It is filed as functional, cell-based. A digest of the protocol: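 H460 cells treated across a concentration range for 1 h. GRP78 mRNA quantified by RT-qPCR, normalized to β-actin and expressed as percent of vehicle.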

Active and inactive are the calls of the source. The calls are words filed in the database; no cut-off is given here.

For the molecule `COc1cccc(/C=C/C(=O)/C=C/c2cccc(OC)c2OC)c1OC`, the outcome was Active.

(Values after ChEMBL document CHEMBL1781992, “A novel monocarbonyl analogue of curcumin, (1E,4E)-1,5-bis(2,3-dimethoxyphenyl)penta-1,4-dien-3-one, induced cancer cell H460 apoptosis via activation of endoplasmic reticulum stress signaling pathway” (J Med Chem, 2011).)
